The record followed here is the array DNA melting data of Ke et al. (doi:10.1101/2024.01.08.574731).

The nature of data set [1]: melting temperature; fluorescence melt of hairpins on a sequencing array, two-state fit, raised by 9.35 °C to match UV melts. As to conditions: sodium 0.088 M. The essentials:
(§1)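 Folding enthalpy and melting temperature were estimated with bootstrapped two-state fits and combined across four replicates by inverse-variance weighting, with fitted temperatures raised by 9.35 °C to match UV melts. The data were Cy3 fluorescence of library hairpins, with annealed Cy3 and quencher oligos, on a sequenced MiSeq flow cell in 50 mM Na-HEPES pH 8.0, 25 mM NaCl, imaged in 2.5 °C steps up to 60 °C and normalised to pre-quench Cy3 and control constructs.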

Data set [2] can be described thus: folding enthalpy; higher = less favourable; fluorescence melt of hairpins on a sequencing array, two-state fit. To be noted: sodium 0.088 M. The essentials: as §1

Regarding GATCCCCTAGGGATC ((((((...)))))), the Tm in data set [1] turned out to be 64.4 °C. Also, the folding enthalpy in data set [2] is -38.4 kcal/mol.
For GATCCCCTGAGGGATC ((((((....)))))), in that order: 61.9 °C and -31.8 kcal/mol.
For GATCCCCTTAGGGATC ((((((....)))))), in that order: 63.2 °C and -45 kcal/mol.
For GATCCCCTTCGGGATC ((((((....)))))), in that order: 58.7 °C and -39.9 kcal/mol.
For the sequence GATCCCCTTTGGGATC ((((((....)))))), the Tm in data set [1] was 61 °C. In addition, in data set [2], the folding enthalpy is -33.9 kcal/mol.
For GATCCCGAAAGGGGATC ((((((....))).))), in that order: 57.8 °C and -31.4 kcal/mol.
As to GATCCCGAAAGGGTCATC ((((((....)))..))), in data set [1], the Tm amounted to 42.8 °C. Also, the folding enthalpy in data set [2] is -12.1 kcal/mol.
For GATCCCGAAAGGGTGATC ((((((....)))..))) the same measures were 39.8 °C and -16.1 kcal/mol.
For GATCCCGAAGGGGATC ((((((....)))))), in that order: 65.5 °C and -19.7 kcal/mol.
For GATCCCGAGCGGGATC ((((((....)))))), in that order: 61.6 °C and -40.5 kcal/mol.
For GATCCCGAGTGGGATC ((((((....)))))), the Tm in data set [1] came out at 61.1 °C. Further, in data set [2], the folding enthalpy is -33.7 kcal/mol.
On to GATCCCGATCGGGATC ((((((....)))))), for which, in data set [1], the Tm is 62.3 °C. In addition, in data set [2], the folding enthalpy was -50.5 kcal/mol.
Regarding GATCCCGATGGGATC ((((((...)))))), the Tm in data set [1] was 61.3 °C. Also, in data set [2], the folding enthalpy is -36.5 kcal/mol.
For GATCCCGCCGGGGATC ((((((....)))))), in that order: 63.1 °C and -37.7 kcal/mol.
Regarding GATCCCGGAAACGGGACC (.(((((....))))).), in data set [1], the Tm turned out to be 46.7 °C. Further, the folding enthalpy in data set [2] was -11 kcal/mol.
Turning to GATCCCGGTGGGGATC ((((((....)))))), the Tm in data set [1] is 59.3 °C. For the same sequence, the folding enthalpy in data set [2] was -40.2 kcal/mol.
As for GATCCCGTAGGGGATC ((((((....)))))), the Tm in data set [1] was 62.9 °C. Moreover, the folding enthalpy in data set [2] is -23.4 kcal/mol.
Consider GATCCCGTGTGGGATC ((((((....)))))), for which, in data set [1], the Tm is 63.9 °C. Further, in data set [2], the folding enthalpy is -33.9 kcal/mol.
For GATCCCGTTGGGGATC ((((((....)))))) the same measures were 64.7 °C and -42.4 kcal/mol.
In the case of GATCCCTAAGGGATC ((((((...)))))), in data set [1], the Tm came out at 60.2 °C. For the same sequence, the folding enthalpy in data set [2] was -38.4 kcal/mol.
For GATCCCTACGGGGATC ((((((....)))))) the same measures were 62.1 °C and -39.4 kcal/mol.
For GATCCCTATCGGGATC ((((((....)))))), in that order: 60.2 °C and -38 kcal/mol.
For GATCCCTATGGGATC ((((((...)))))), in that order: 64.8 °C and -36.1 kcal/mol.
On to GATCCCTCAGGGGATC ((((((....)))))), for which the Tm in data set [1] was determined as 60.6 °C. Further, the folding enthalpy in data set [2] is -34.6 kcal/mol.
For the sequence GATCCCTCATGGGATC ((((((....)))))), in data set [1], the Tm was 62.6 °C. In addition, the folding enthalpy in data set [2] is -37 kcal/mol.
For GATCCCTCCAGGGATC ((((((....)))))), in that order: 63.9 °C and -39.1 kcal/mol.
For GATCCCTCCGGGGATC ((((((....)))))), in that order: 65.3 °C and -31.3 kcal/mol.
For GATCCCTCCTGGGATC ((((((....)))))) the same measures were 61 °C and -37 kcal/mol.
For GATCCCTCGAGGGATC ((((((....)))))), in data set [1], the Tm turned out to be 62 °C. In addition, the folding enthalpy in data set [2] is -41.7 kcal/mol.
For GATCCCTCGGGGATC ((((((...)))))) the same measures were 62.9 °C and -34.5 kcal/mol.
For GATCCCTGAGGGGATC ((((((....)))))) the same measures were 63 °C and -39.4 kcal/mol.
For GATCCCTGATGGGATC ((((((....)))))), the Tm in data set [1] is 59.8 °C. Also, the folding enthalpy in data set [2] is -41.1 kcal/mol.
For GATCCCTGCAGGGATC ((((((....)))))) the same measures were 66 °C and -37.8 kcal/mol.
For GATCCCTGTAGGGATC ((((((....)))))) the same measures were 65.8 °C and -41.1 kcal/mol.
For GATCCCTTGCGGGATC ((((((....)))))), in that order: 60.7 °C and -39.6 kcal/mol.
Consider GATCCCTTTCGGGATC ((((((....)))))), for which, in data set [1], the Tm came to 60.1 °C. For the same sequence, in data set [2], the folding enthalpy is -48.2 kcal/mol.
For GATCCCTTTGGGGATC ((((((....)))))), in that order: 62.8 °C and -46 kcal/mol.
For GATCCCTTTTGGGATC ((((((....)))))), in that order: 60.1 °C and -38.3 kcal/mol.
For GATCCGAAACGGATC ((((((...)))))) the same measures were 57 °C and -35.4 kcal/mol.
Take GATCCGAAATCGGATC ((((((....)))))): the Tm in data set [1] was 54.9 °C. In addition, the folding enthalpy in data set [2] is -35.4 kcal/mol.
For GATCCGAAGCCGGATC ((((((....)))))) the same measures were 55.4 °C and -39.6 kcal/mol.
For GATCCGACACGGATC ((((((...)))))) the same measures were 59.1 °C and -35.6 kcal/mol.
For GATCCGACCCGGATC ((((((...)))))), in that order: 56.6 °C and -39.9 kcal/mol.
Take GATCCGACTGCGGATC ((((((....)))))): the Tm in data set [1] turned out to be 56.1 °C. In addition, the folding enthalpy in data set [2] was -48.8 kcal/mol.
For GATCCGACTTCGGATC ((((((....)))))) the same measures were 57.4 °C and -39.6 kcal/mol.
For GATCCGAGCCGGATC ((((((...)))))), in that order: 56.3 °C and -44.5 kcal/mol.
Consider GATCCGAGGCCGGATC ((((((....)))))), for which, in data set [1], the Tm came out at 56.4 °C. In addition, the folding enthalpy in data set [2] is -45.5 kcal/mol.
For GATCCGAGGCGGATC ((((((...)))))), in that order: 56.8 °C and -43.4 kcal/mol.
For GATCCGAGTCCGGATC ((((((....)))))) the same measures were 56 °C and -40.2 kcal/mol.
For GATCCGATAACGGATC ((((((....)))))), in that order: 59.1 °C and -33.1 kcal/mol.
As for GATCCGATCTCGGATC ((((((....)))))), the Tm in data set [1] came to 62.2 °C. In addition, the folding enthalpy in data set [2] is -40.9 kcal/mol.
Regarding GATCCGATGGCGGATC ((((((....)))))), the Tm in data set [1] was found to be 56.6 °C. Also, the folding enthalpy in data set [2] is -42.8 kcal/mol.
For GATCCGATTCCGGATC ((((((....)))))), in that order: 57.1 °C and -43.5 kcal/mol.
For GATCCGATTGCGGATC ((((((....)))))) the same measures were 56.1 °C and -38.4 kcal/mol.
For GATCCGCAACGGATC ((((((...)))))) the same measures were 55.8 °C and -33 kcal/mol.
In the case of GATCCGCAAGCGGATC ((((((....)))))), in data set [1], the Tm was 68 °C. Also, the folding enthalpy in data set [2] was -39 kcal/mol.
For GATCCGCAATCGGATC ((((((....)))))) the same measures were 56 °C and -35.1 kcal/mol.
For GATCCGCCACCGGATC ((((((....)))))) the same measures were 56.4 °C and -34.3 kcal/mol.
For GATCCGCCCACGGATC ((((((....)))))), in that order: 59.5 °C and -43.6 kcal/mol.
Consider GATCCGCCCCGGATC ((((((...)))))), for which the Tm in data set [1] was 58.4 °C. For the same sequence, the folding enthalpy in data set [2] was -36.8 kcal/mol.
For GATCCGCCCGCGGATC ((((((....)))))), in that order: 68.7 °C and -38.3 kcal/mol.
For GATCCGCCGGCGGATC ((((((....)))))) the same measures were 68.9 °C and -45.4 kcal/mol.
For GATCCGCGAACGGATC ((((((....)))))) the same measures were 58.9 °C and -42.3 kcal/mol.
As to GATCCGCGACCGGATC ((((((....)))))), the Tm in data set [1] was 54.8 °C. The folding enthalpy in data set [2] is -38.4 kcal/mol.
For GATCCGCGATCGGATC ((((((....)))))), in that order: 57.4 °C and -28.8 kcal/mol.
For GATCCGCGGTCGGATC ((((((....)))))), in that order: 57.2 °C and -42.7 kcal/mol.
Take GATCCGCGTCCGGATC ((((((....)))))): in data set [1], the Tm stood at 57.6 °C. Also, the folding enthalpy in data set [2] was -41.8 kcal/mol.
For GATCCGCTATCGGATC ((((((....)))))) the same measures were 57.2 °C and -40.2 kcal/mol.
For GATCCGCTCACGGATC ((((((....)))))), in that order: 63.3 °C and -41.3 kcal/mol.
For GATCCGCTCTCGGATC ((((((....)))))), in that order: 60 °C and -33.8 kcal/mol.
For the sequence GATCCGCTTCCGGATC ((((((....)))))), the Tm in data set [1] was determined as 57.6 °C. In addition, the folding enthalpy in data set [2] is -38.2 kcal/mol.
Regarding GATCCGCTTTCGGATC ((((((....)))))), in data set [1], the Tm is 57.8 °C. Besides, the folding enthalpy in data set [2] is -40.4 kcal/mol.
As for GATCCGGCACGGATC ((((((...)))))), the Tm in data set [1] came out at 69.2 °C. In addition, the folding enthalpy in data set [2] was -36 kcal/mol.
As to GATCCGGCCCCGGATC ((((((....)))))), the Tm in data set [1] was 61.1 °C. In addition, in data set [2], the folding enthalpy is -47.8 kcal/mol.
For GATCCGGCCGCGGATC ((((((....)))))), in that order: 58 °C and -41.5 kcal/mol.
For GATCCGGCGACGGATC ((((((....)))))) the same measures were 67.4 °C and -33.4 kcal/mol.
